From PubChem
KDM4C inh: KDM4C (human) demethylase inhibition. AID 720574. actives 0.15% (n = 96,000). inhibition, % at 12.5 µM. Q9H3R0. GST-KDM4C 2-372, H3K9me3 peptide, LANCE TR-FRET;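 active = mean replicate inhibition above about 25%, with at least 55% of replicates also reaching it, limit read from the data, passing the limit was not always enough; inconclusive = only one of those two conditions met; inactive = neither condition met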
Target sequence (Q9H3R0 2-372 limits assumed): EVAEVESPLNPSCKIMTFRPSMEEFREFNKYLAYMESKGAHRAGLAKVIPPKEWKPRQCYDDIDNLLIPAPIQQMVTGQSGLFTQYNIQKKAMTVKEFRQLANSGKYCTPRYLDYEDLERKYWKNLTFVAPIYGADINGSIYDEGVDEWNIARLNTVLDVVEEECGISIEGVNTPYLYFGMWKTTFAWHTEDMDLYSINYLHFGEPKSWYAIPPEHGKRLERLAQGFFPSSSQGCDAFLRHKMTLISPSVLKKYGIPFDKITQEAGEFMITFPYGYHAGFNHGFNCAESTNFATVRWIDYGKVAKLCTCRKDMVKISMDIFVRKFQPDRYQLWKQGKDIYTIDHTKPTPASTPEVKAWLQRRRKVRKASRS
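reagent = H3K9me3 peptide substrate, Fe(II), 2-oxoglutarate | system = GST-tagged GASC-1 (JMJD2C) catalytic fragment, aa 2-372 | amount = enzyme final amount 10 nM | read-out = Fall in 671/618 emission ratio as inhibition | medium = HEPES buffer, pH 7.5, plus ascorbate | schedule = 30 min reaction, 60 min detection, RT | measured by = LANCE TR-FRET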
Pf Dd2 growth: P. falciparum Dd2 growth inhibition; SYBR Green, 72 h; hits give low values; activity change, % at 10 µM; actives 2.3% (n = 94,000); in the data active = activity change below about -80%; inconclusive = no clear call, values can overlap the other calls
T cruzi growth-1: inhibitors of T. cruzi proliferation; actives 5.9% (n = 77,000); T. cruzi beta-gal in NIH3T3, GalScreen luminescence, 90 h; AID 624255; inhibition, % at 8.34 µM;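 active = mean inhibition above about 93%, with at least 55% of replicates each passing it, limit read from the data, passing the limit was not always enough; inconclusive = only one of those two conditions holds; inactive = neither condition holds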
IDH1 mut inh: IDH1 R132H (human) inhibition; IDH1 R132H reductase, diaphorase/resazurin fluorescence, 60 min; AID 624101; inhibition, % at 10 µM; actives 0.18% (n = 70,000); in the data active = inhibition above about 34%; inconclusive = no clear call, values can overlap the other calls; inactive = below about 11%
T cruzi growth-2: Trypanosoma cruzi proliferation inhibition. shares compounds with T cruzi growth-1. T. cruzi beta-gal in NIH3T3, GalScreen luminescence, 90 h. inhibition, % at 8.35 µM. actives 72% (n = 5,600);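 active = mean replicate inhibition above about 95% and at least 55% of replicates individually reaching it, limit read from the data; inconclusive = only one of the two criteria is met; inactive = neither criterion is met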
T cruzi growth-3: inhibitors of T. cruzi proliferation; actives 21% (n = 5,600); shares compounds with T cruzi growth-1; T. cruzi beta-gal in NIH3T3, GalScreen luminescence, 90 h; inhibition, % at 2.09 µM;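 active = mean inhibition above about 95%, with at least 55% of replicates also reaching it, limit read from the data; inconclusive = meets just one of the two conditions; inactive = meets neither condition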
3T3 cytotox: cytotoxicity in mouse NIH/3T3 fibroblasts; shares compounds with T cruzi growth-1; actives 14% (n = 5,600); NIH/3T3 viability, CellTiter-Glo ATP luminescence, 90 h; cytotoxicity (signal decrease), % at 8.35 µM; AID 651742;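 active = mean signal decrease across replicates above about 35% based on untreated-well scatter, with enough replicates individually passing, limit read from the data; inconclusive = no rule stated though some were filed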
NIH3T3 tox 2: NIH/3T3 (mouse) viability loss. actives 56% (n = 5,600). shares compounds with T cruzi growth-1. inhibition, % at 24.9 µM. NIH/3T3 viability, CellTiter-Glo ATP luminescence, 90 h. AID 651744;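 active = mean loss of cell viability signal at or above a set limit, and enough replicates individually reaching it; inconclusive = meets only the mean limit or only the replicate share; inactive = meets neither condition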
Hits are given with their value; i = inactive; ? = inconclusive; nt = no result given. A selection: hits, their analogues and other compounds. The true share with any hit is near 5.8%.

SMILES | KDM4C inh | Pf Dd2 growth | T cruzi growth-1 | IDH1 mut inh | T cruzi growth-2 | T cruzi growth-3 | 3T3 cytotox | NIH3T3 tox 2
Cc1ccc(S(=O)(=O)Nc2ccc3c(c2)C(=O)N([C@H](C)CO)C[C@H](C)[C@H](CN(C)C(=O)Nc2cccc4ccccc24)OCCCC[C@H](C)O3)cc1 | i | i | i | nt | nt | nt | nt | nt
COc1ccccc1-c1ccc([C@@H]2[C@@H](CO)N3CCCCN(C(=O)CN4CCOCC4)C[C@@H]23)cc1 | i | i | 114.3 | nt | i | i | i | 25.9
Cc1noc(C)c1NC(=O)Nc1ccc2c(c1)C(=O)N([C@@H](C)CO)C[C@@H](C)[C@@H](CN(C)Cc1ccc(C(=O)O)cc1)OCCCC[C@@H](C)O2 | i | i | i | i | nt | nt | nt | nt
COc1ccccc1-c1ccc2c(c1)O[C@H](CN(C)S(=O)(=O)c1ccc(F)cc1)[C@H](C)CN([C@H](C)CO)S2(=O)=O | i | i | 102 | i | 103 | i | i | 43
COc1ccc2c3c([nH]c2c1)[C@H](CO)N(C(=O)C1CCCCC1)CC31CN(C(=O)c2ccncc2)C1 | i | i | nt | nt | nt | nt | nt | nt
COc1ccc(CN(C)C[C@@H]2OCCCC[C@H](C)Oc3ccc(NS(=O)(=O)c4cn(C)cn4)cc3C(=O)N([C@H](C)CO)C[C@H]2C)cc1 | i | i | i | nt | nt | nt | nt | nt
CN1c2ccc(C#Cc3cccnc3)cc2[C@@H]2[C@@H](CCN2C(=O)c2cccc(F)c2)[C@@H]1CO | i | i | 109 | nt | 107 | i | i | 31
C[C@@H]1CN([C@H](C)CO)C(=O)c2cc(NC(=O)CCCCCC(=O)Nc3ccccc3N)ccc2O[C@@H]1CN(C)Cc1ccc(C(F)(F)F)cc1 | i | i | nt | nt | nt | nt | nt | nt
C[C@@H]1CCCCO[C@@H](CN(C)C(=O)c2ccncc2)[C@H](C)CN([C@H](C)CO)C(=O)c2cc(N(C)C)ccc2O1 | i | nt | i | i | nt | nt | nt | nt
C[C@H]1CN([C@@H](C)CO)S(=O)(=O)c2ccc(-c3ccccc3)cc2O[C@@H]1CN(C)S(=O)(=O)c1ccccc1F | i | i | 91.4 | i | 99.5 | i | 36.5 | 37.6
CC(C)NC(=O)N(C)C[C@H]1Oc2cc(-c3ccccc3)ccc2S(=O)(=O)N([C@@H](C)CO)C[C@H]1C | i | i | i | i | nt | nt | nt | nt
CCc1csc(N2[C@H](C#N)[C@H](c3ccc(-c4cccc(F)c4)cc3)[C@H]2CO)n1 | i | i | i | nt | nt | nt | nt | nt
Cc1ccc(S(=O)(=O)N(C)C[C@@H]2OCCCC[C@H](C)Oc3ccc(NS(=O)(=O)c4ccccc4)cc3C(=O)N([C@H](C)CO)C[C@@H]2C)cc1 | i | i | ? | nt | nt | nt | nt | nt
CO[C@@H]1CN(C)C(=O)c2cc(NC(C)=O)ccc2OC[C@@H](C)N(C(=O)Cc2ccccn2)C[C@@H]1C | i | i | i | i | nt | nt | nt | nt
COc1ccc(S(=O)(=O)N2CCCCN3[C@@H](CO)[C@H](c4ccc(C#CC(C)C)cc4)[C@@H]3C2)cc1 | i | i | 103.6 | nt | 97.5 | i | 46.3 | 104.4
C[C@H]1CN([C@@H](C)CO)C(=O)c2cccc(NC(=O)Nc3ccccc3)c2O[C@@H]1CN(C)Cc1ccc(Oc2ccccc2)cc1 | nt | i | i | i | nt | nt | nt | nt
O=C(CN1CCOCC1)N1CCCCN2[C@H](C1)[C@H](c1ccc(C#Cc3ccccc3F)cc1)[C@@H]2CO | i | i | 107.2 | nt | i | i | i | 89.1
COc1ccc(-c2noc(CSc3nnc(-c4cccs4)n3-c3ccccc3)n2)cc1OC | nt | nt | nt | i | nt | nt | nt | nt
C[C@H](CO)N1C[C@H](C)[C@H](CN(C)C(=O)Nc2cccc3ccccc23)Oc2ncc(-c3cc4ccccc4o3)cc2C1=O | i | i | ? | i | 102 | i | 45 | 102
CO[C@@H](CN(C)S(=O)(=O)c1ccc(F)cc1)[C@@H](C)CN([C@@H](C)CO)S(=O)(=O)c1cccc(Cl)c1 | i | i | 109 | i | i | i | i | 53
COc1ccc(CN(C)C[C@@H]2OCCCC[C@H](C)Oc3ccc(NC(=O)Nc4cccc5ccccc45)cc3C(=O)N([C@@H](C)CO)C[C@@H]2C)cc1 | i | ? | ? | i | 103 | 96 | i | 103
C/C=C/c1ccc([C@H]2[C@H](CO)N3CCCCN(S(=O)(=O)c4ccc(OC)cc4)C[C@@H]23)cc1 | i | i | 100.1 | nt | 107.6 | i | i | 102.0
C[C@@H]1CN([C@H](C)CO)C(=O)c2c(c3ccccc3n2C)-c2ccccc2CO[C@@H]1CN(C)S(=O)(=O)c1ccc(C#N)cc1 | i | i | i | i | nt | nt | nt | nt
N#C[C@H]1[C@@H](c2ccc(C#Cc3cccc(F)c3)cc2)[C@H](CO)N1C(=O)C1CCCC1 | i | i | 100.4 | nt | i | 105.4 | i | 103.4
CO[C@H]1CN(C)C(=O)c2cc(NC(=O)C3CC3)ccc2OC[C@@H](C)N(Cc2nccs2)C[C@@H]1C | i | nt | nt | i | nt | nt | nt | nt
SMILES | KDM4C inh | Pf Dd2 growth | T cruzi growth-1 | IDH1 mut inh | T cruzi growth-2 | T cruzi growth-3 | 3T3 cytotox | NIH3T3 tox 2
C[C@H](CO)N1C[C@H](C)[C@H](CN(C)Cc2ccc(Oc3ccccc3)cc2)Oc2ccc(NC(=O)Nc3cccc4ccccc34)cc2C1=O | i | i | 122.8 | nt | 103.8 | 99.7 | i | 37.0
O=C(c1cccc(F)c1)N1CCCCN2[C@@H](CO)[C@H](c3ccc(-c4ccc(F)cc4)cc3)[C@@H]2C1 | nt | i | 105 | nt | 103 | i | i | 106
C[C@H](CO)N1C[C@H](C)[C@@H](CN(C)C(=O)Nc2ccc(F)cc2)Oc2c(NC(=O)Nc3cccc4ccccc34)cccc2C1=O | i | i | i | i | nt | nt | nt | nt
C[C@@H]1CN([C@H](C)CO)C(=O)c2cc(NC(=O)Nc3cccc4ccccc34)ccc2O[C@@H]1CN(C)Cc1ccc(Cl)c(Cl)c1 | i | i | ? | i | i | i | 36.4 | 25.2
O=C(Nc1ccc(Cl)cc1)N[C@@H]1CC[C@@H](CCn2cc(-c3ccccc3F)nn2)O[C@H]1CO | i | i | 105 | i | 104 | i | i | i
C[C@@H]1CN([C@@H](C)CO)C(=O)c2cc(NC(=O)Cn3cnnn3)ccc2O[C@H]1CN(C)C(=O)Nc1ccc(C(F)(F)F)cc1 | i | i | i | nt | nt | nt | nt | nt
Cc1cccc(S(=O)(=O)N2CCCCN3[C@H](C2)[C@@H](c2ccc(-c4ccccc4)cc2)[C@@H]3CO)c1 | nt | i | i | nt | nt | nt | nt | nt
CNC[C@H]1Oc2cc(C#Cc3ccncc3)ccc2S(=O)(=O)N([C@H](C)CO)C[C@H]1C | i | i | nt | nt | nt | nt | nt | nt
